Results as given in ChEMBL document CHEMBL4400568, “The design of 1,4-naphthoquinone derivatives and mechanisms underlying apoptosis induction through ROS-dependent MAPK/Akt/STAT3 pathways in human lung cancer cells” (Bioorg Med Chem, 2019).
Calls of active or inactive are those of the source. The rule behind the calls is not given here.

Key:
IMR-90 = test: Cytotoxicity against human IMR90 cells assessed as reduction in cell viability after 24 hrs by MTT assay; type: cell-based; details: imr-90, 24 h
Summary of the method: (§1)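 Log-phase cells seeded at 1 × 10⁴ per well. Lung cancer lines (A549, NCI-H23, NCI-H460) and normal lines (IMR-90, QSG-7701, HEK-293A) each exposed to 1, 3, 10, 30 and 100 μM for 24 h. MTT (5 mg/mL stock) added for 2 h at 37°C, formazan dissolved in DMSO, absorbance read at 490 nm. Three independent experiments, mean ± SD.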

[1] = Cytotoxicity against human QSG7701 cells assessed as reduction in cell viability after 24 hrs by MTT assay; type: cell-based; summary of the method: as §1
[2] = Cytotoxicity against HEK293A cells assessed as reduction in cell viability after 24 hrs by MTT assay; type: cell-based; details: human, hek293-a; summary of the method: as §1
A549 [3] = test: Induction of apoptosis in human A549 cells assessed as late apoptotic cells at 3 uM after 3 hrs by Annexin V-FITC/propidium iodide staining-based flow cytometric analysis (reference value: 4.52%); type: functional
A549 [4] = test: Induction of apoptosis in human A549 cells assessed as early apoptotic cells at 3 uM after 12 hrs by Annexin V-FITC/propidium iodide staining-based flow cytometric analysis (reference value: 2.73%); type: functional
A549 [5] = test: Cell cycle arrest in human A549 cells assessed as accumulation of cells at G1 phase at 3 uM after 3 hrs by propidium iodide staining-based flow cytometric analysis (reference value: 57.65%); type: functional
A549 [6] = test: Cell cycle arrest in human A549 cells assessed as accumulation of cells at S phase at 3 uM after 3 hrs by propidium iodide staining-based flow cytometric analysis (reference value: 13.85%); type: functional
A549 [7] = test: Cell cycle arrest in human A549 cells assessed as accumulation of cells at G1 phase at 3 uM after 6 hrs by propidium iodide staining-based flow cytometric analysis (reference value: 57.65%); type: functional
A549 [8] = test: Cell cycle arrest in human A549 cells assessed as accumulation of cells at S phase at 3 uM after 6 hrs by propidium iodide staining-based flow cytometric analysis (reference value: 13.85%); type: functional
A549 [9] = test: Cell cycle arrest in human A549 cells assessed as accumulation of cells at S phase at 3 uM after 12 hrs by propidium iodide staining-based flow cytometric analysis (reference value: 13.85%); type: functional
A549 [10] = test: Cell cycle arrest in human A549 cells assessed as accumulation of cells at S phase at 3 uM after 24 hrs by propidium iodide staining-based flow cytometric analysis (reference value: 13.85%); type: functional
A549 [11] = test: Cell cycle arrest in human A549 cells assessed as accumulation of cells at G2 phase at 3 uM after 24 hrs by propidium iodide staining-based flow cytometric analysis (reference value: 24.02%); type: functional
A549 [12] = test: Cell cycle arrest in human A549 cells assessed as accumulation of cells at G1 phase at 3 uM by propidium iodide staining-based flow cytometric analysis; type: functional; details: TDE = time-dependent effect
A549 [13] = test: Cell cycle arrest in human A549 cells assessed as decrease in CDK4/6 levels at 3 uM by Western blot analysis; type: functional, cell-based; details: TDE = time-dependent effect
Summary of the method: (§2)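 A549 cells exposed to 3 μM for 3, 6, 12 or 24 h; where NAC is used, 10 mM NAC is added 30 min before 24 h treatment. Lysate protein (30 μg) is run on 12% SDS-PAGE, blotted to nitrocellulose, blocked in 5% milk, primary antibody overnight at 4°C, then HRP anti-IgG. β-actin loading control; densitometry; three independent experiments, mean ± SD.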

A549 [14] = test: Cell cycle arrest in human A549 cells assessed as decrease in cyclinD1/E levels at 3 uM by Western blot analysis; type: functional, cell-based; details: TDE = time-dependent effect; summary of the method: as §2
[15] = target: RAC-alpha serine/threonine-protein kinase (Homo sapiens) (UniProt P31749); test: Inhibition of AKT phosphorylation in human A549 cells at 3 uM by Western blot analysis; type: cell-based; details: TDE = time-dependent effect
Sequence of RAC-alpha serine/threonine-protein kinase (Homo sapiens) (P31749 whole entry): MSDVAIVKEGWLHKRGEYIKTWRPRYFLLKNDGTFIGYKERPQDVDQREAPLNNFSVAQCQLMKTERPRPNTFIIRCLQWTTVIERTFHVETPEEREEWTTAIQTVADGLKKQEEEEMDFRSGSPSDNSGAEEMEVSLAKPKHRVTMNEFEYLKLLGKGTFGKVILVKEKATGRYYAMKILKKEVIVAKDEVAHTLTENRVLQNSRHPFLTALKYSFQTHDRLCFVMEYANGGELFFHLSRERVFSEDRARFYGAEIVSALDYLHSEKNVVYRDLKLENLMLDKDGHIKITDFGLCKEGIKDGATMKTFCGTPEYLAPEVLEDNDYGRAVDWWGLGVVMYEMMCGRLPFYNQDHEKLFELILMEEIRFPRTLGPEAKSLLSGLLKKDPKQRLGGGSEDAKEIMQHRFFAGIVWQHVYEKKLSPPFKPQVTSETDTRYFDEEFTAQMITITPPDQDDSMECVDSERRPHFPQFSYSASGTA
Summary of the method: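 A549 cells exposed to 3 μM for 3, 6, 12 or 24 h. Lysate protein (30 μg) run on 12% SDS-PAGE and blotted to nitrocellulose. Membranes blocked in 5% skim milk, primary antibodies at 4°C overnight, then HRP anti-IgG secondary for 1 h at room temperature. β-actin was the internal control. Bands quantified by densitometry; three independent experiments, mean ± SD.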

A549 [16] = test: Cell cycle arrest in human A549 cells assessed as increase in p27 levels at 3 uM by Western blot analysis; type: functional, cell-based; details: TDE = time-dependent effect; summary of the method: as §2
[17] = target: MAP kinase p38 (Homo sapiens) (UniProt O15264+Q15759+Q16539+P53778); test: Activation of p38 phosphorylation in human A549 cells at 3 uM after 3 to 24 hrs by Western blot analysis; type: cell-based; summary of the method: as §2
[18] = target: T1, c-Jun N-terminal kinase, JNK (Homo sapiens) (UniProt P45983+P53779+P45984); test: Modulation of JNK in human A549 cells assessed as decrease in STAT3 phosphorylation measured after 24 hrs in presence of JNK inhibitor SP600125 by Western blot analysis; type: cell-based
Summary of the method: (§3)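 A549 cells pre-incubated for 30 min with 12.1 μM kinase inhibitor: SB203580 (p38), SP600125 (JNK), FR180204 (ERK) or LY10249 (Akt). Compound treatment followed for 24 h. Lysates (30 μg protein) analysed by 12% SDS-PAGE and nitrocellulose immunoblot with HRP detection. Three independent experiments, mean ± SD.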

[19] = target: T1, c-Jun N-terminal kinase, JNK (Homo sapiens); test: Modulation of JNK in human A549 cells assessed as increase in cleaved caspase-3 measured after 24 hrs in presence of JNK inhibitor-SP600125 by Western blot analysis; type: cell-based
[20] = target: RAC-alpha serine/threonine-protein kinase (Homo sapiens) (UniProt P31749); test: Modulation of AKT in human A549 cells assessed as decrease in cyclinD1 levels measured after 24 hrs in presence of Akt inhibitor-LY10249 by Western blot analysis; type: cell-based; summary of the method: as §3
[21] = target: RAC-alpha serine/threonine-protein kinase (Homo sapiens) (UniProt P31749); test: Modulation of AKT in human A549 cells assessed as increase in p27 levels measured after 24 hrs in presence of Akt inhibitor-LY10249 by Western blot analysis; type: cell-based; summary of the method: as §3
A549 [22] = test: Induction of ROS generation in human A549 cells assessed as intracellular ROS level at 3 uM after 12 hrs by DCFH-DA staining-based flow cytometric analysis (reference value: 51.8%); type: functional
Summary of the method: (§4)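 A549 cells loaded with DCFH-DA (10 μM per legend) for 30 min, then exposed to 3 μM at 37°C for 3, 6, 12 or 24 h. After two PBS washes, intracellular fluorescence is quantified by flow cytometry. Three independent experiments, mean ± SD.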

A549 [23] = test: Induction of ROS generation in human A549 cells assessed as intracellular ROS level at 3 uM after 24 hrs by DCFH-DA staining-based flow cytometric analysis (reference value: 51.8%); type: functional; summary of the method: as §4
A549 [24] = test: Induction of apoptosis in human A549 cells assessed as late apoptotic cells at 3 uM in presence of NAC by Annexin V-FITC/propidium iodide staining-based flow cytometric analysis (reference value: 0.22%); type: functional
A549 [25] = test: Induction of apoptosis in human A549 cells assessed as increase in cleaved caspase-3 at 3 uM measured after 24 hrs in presence of NAC by Western blot analysis; type: functional, cell-based; summary of the method: as §2

CCCS(=O)(=O)C12OC1C(=O)c1c(OC)ccc(OC)c1C2=O (configuration not stated)
Activity (IMR-90): Non-Toxic
Activity [1]: Non-Toxic
Activity [2]: Non-Toxic
Activity (A549 [3]): 5.11%
Activity (A549 [4]): 35.37%
Activity (A549 [5]): 60.85%
Activity (A549 [6]): 11.61%
Activity (A549 [7]): 66.13%
Activity (A549 [8]): 10.31%
Activity (A549 [9]): 9.06%
Activity (A549 [10]): 7.41%
Activity (A549 [11]): 17.13%
Activity (A549 [12]): Tde
Activity (A549 [13]): Tde
Activity (A549 [14]): Tde
inhibition [15]: Tde
Activity (A549 [16]): Tde
Activity [17]: Active
Activity [18]: inactive
Activity [19]: inactive
Activity [20]: Active
Activity [21]: Active
Activity (A549 [22]): 68.59%
Activity (A549 [23]): 76.35%
Activity (A549 [24]): 2.67%
Activity (A549 [25]): inactive

CCCCCCCCCS(=O)(=O)C12OC1C(=O)c1c(OC)ccc(OC)c1C2=O (configuration not stated)
Activity (IMR-90): Non-Toxic
Activity [1]: Non-Toxic
Activity [2]: Non-Toxic
Activity (A549 [3]): 5.43%
Activity (A549 [4]): 16.92%
Activity (A549 [5]): 61.21%
Activity (A549 [6]): 9.45%
Activity (A549 [7]): 65.95%
Activity (A549 [8]): 8.44%
Activity (A549 [9]): 7.18%
Activity (A549 [10]): 6.03%
Activity (A549 [11]): 19.84%
Activity (A549 [12]): Tde
Activity (A549 [13]): Tde
Activity (A549 [14]): Tde
inhibition [15]: Tde
Activity (A549 [16]): Tde
Activity [17]: Active
Activity [18]: inactive
Activity [19]: inactive
Activity [20]: Active
Activity [21]: Active
Activity (A549 [22]): 62.75%
Activity (A549 [23]): 70.81%
Activity (A549 [24]): 3.03%
Activity (A549 [25]): inactive
